Measurements from ChEMBL document CHEMBL3872218, “Synthesis and T-type calcium channel-blocking effects of aryl(1,5-disubstituted-pyrazol-3-yl)methyl sulfonamides for neuropathic pain treatment” (Eur J Med Chem, 2016).

Experiments:
Rattus norvegicus [1] = test: Antineuropathic pain activity in rat spinal nerve ligation model assessed as effect on mechanical allodynia by measuring frequency of paw withdrawal at 100 mg/kg, po measured at 1 hr relative to control; format: functional
Outline: (§1)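 Spinal nerve ligation rats tested 2 weeks after nerve surgery, 100 mg/kg oral, n = 4 per group. Behaviour re-tested at 1, 3 and 5 h after dosing. Mechanical allodynia: von Frey filament applied five times, every 3–4 s, to the hind paw on a wire mesh floor. Cold allodynia: acetone applied to the plantar hind paw on a metal mesh floor.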

[2] = Metabolic stability in human liver microsomes assessed as compound remaining at 1 uM in presence of NADPH as cofactor by LC-MS/MS method; format: ADME; settings: read-out: Stability
Outline: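 Pooled mixed-gender human liver microsomes incubated with compound at 37 °C with NADPH as cofactor. Result given as % parent compound remaining.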

[3] = Ratio of drug level in brain to plasma in Sprague-Dawley rat at 10 mg/kg, po at 2 hrs post dose; format: ADME, organism-based; settings: read-out: BPR
[4] = Total clearance in Sprague-Dawley rat at 10 mg/kg, iv; format: ADME, organism-based; settings: in vivo
CYP3A4 = CYP3A4 (Homo sapiens, UniProt P08684); test: Inhibition of human CYP3A4 assessed as remaining activity at 10 uM using vivid CYP450 substrate measured after 15 mins by fluorescence assay relative to ketoconazole; format: ADME; settings: probe vivid CYP450 substrate, read-out: Activity
Outline: (§2)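 Vivid fluorescence CYP assay: test compound at […] in water, mixed with BACULOSOMES master pre-mix and regeneration system, preincubated 15 min at 37 °C. Reaction started with Vivid substrate and NADPH. Remaining activity read by fluorescence as % of control, triplicate, mean ± SD. Isoform-specific reference inhibitors: α-naphthoflavone (1A2), sulfaphenazole (2C9), quinidine (2D6), ketoconazole (3A4).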

[5] = Drug uptake in Sprague-Dawley rat brain at 10 mg/kg, po at 2 hrs post dose; format: ADME, organism-based; settings: read-out: Drug uptake
[6] = AUC (0 to infinity) in Sprague-Dawley rat at 10 mg/kg, po; format: ADME, organism-based; design: dose 10 mg/kg, time infinity, route oral; settings: in vivo
CYP2D6 = CYP2D6 (Homo sapiens, UniProt P10635); test: Inhibition of human CYP2D6 assessed as remaining activity at 10 uM using vivid CYP450 substrate measured after 15 mins by fluorescence assay relative to quinidine; format: ADME; settings: probe vivid CYP450 substrate, read-out: Activity; outline: as §2
[7] = AUClast in Sprague-Dawley rat at 10 mg/kg, iv; format: ADME, organism-based; design: dose 10 mg/kg, time 0 - last, route intravenous; settings: in vivo
[8] = Plasma concentration in Sprague-Dawley rat at 10 mg/kg, iv at 2 hrs post dose; format: ADME, organism-based
Rattus norvegicus [9] = test: Antineuropathic pain activity in rat spinal nerve ligation model assessed as effect on cold allodynia by measuring frequency of paw withdrawal at 100 mg/kg, po measured at 1 hr relative to gabapentin; format: functional; outline: as §1
CYP2C9 = CYP2C9 (Homo sapiens, UniProt P11712); test: Inhibition of human CYP2C9 assessed as remaining activity at 10 uM using vivid CYP450 substrate measured after 15 mins by fluorescence assay relative to sulfaphenazol; format: ADME; settings: probe vivid CYP450 substrate, read-out: Activity; outline: as §2
[10] = target: Voltage-dependent T-type calcium channel subunit alpha-1H (Homo sapiens, UniProt O95180); test: Inhibition of Cav3.2 alpha1H (unknown origin) expressed in HEK293 cells assessed as decrease in KCl-induced depolarization mediated intracellular Ca2+ level at 10 uM by fluo3/AM based high throughput screening assay relative to control; format: cell-based
Outline: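 HEK293 cells stably expressing Cav3.1 or Cav3.2 plated at 4 × 10⁴ cells/well and used the next day. Loaded 60 min at room temperature with […] fluo3/AM plus 0.001% Pluronic F-127 in HEPES-buffered saline (1.8 mM CaCl₂, pH 7.4). Ca²⁺ fluorescence read on FDSS6000 as % inhibition, compound at […].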

[11] = Tmax in Sprague-Dawley rat at 10 mg/kg, po; format: ADME, organism-based; settings: in vivo
[12] = Drug excretion in Sprague-Dawley rat at 10 mg/kg, po; format: ADME, organism-based; settings: in vivo, read-out: Drug excretion
[13] = Terminal half life in Sprague-Dawley rat at 10 mg/kg, po; format: ADME, organism-based; settings: in vivo, read-out: beta t1/2
Rattus norvegicus [14] = test: Antineuropathic pain activity in rat spinal nerve ligation model assessed as effect on mechanical allodynia by measuring frequency of paw withdrawal at 100 mg/kg, po measured at 1 hr relative to gabapentin; format: functional; outline: as §1

Chain of Voltage-dependent T-type calcium channel subunit alpha-1H (O95180 whole entry): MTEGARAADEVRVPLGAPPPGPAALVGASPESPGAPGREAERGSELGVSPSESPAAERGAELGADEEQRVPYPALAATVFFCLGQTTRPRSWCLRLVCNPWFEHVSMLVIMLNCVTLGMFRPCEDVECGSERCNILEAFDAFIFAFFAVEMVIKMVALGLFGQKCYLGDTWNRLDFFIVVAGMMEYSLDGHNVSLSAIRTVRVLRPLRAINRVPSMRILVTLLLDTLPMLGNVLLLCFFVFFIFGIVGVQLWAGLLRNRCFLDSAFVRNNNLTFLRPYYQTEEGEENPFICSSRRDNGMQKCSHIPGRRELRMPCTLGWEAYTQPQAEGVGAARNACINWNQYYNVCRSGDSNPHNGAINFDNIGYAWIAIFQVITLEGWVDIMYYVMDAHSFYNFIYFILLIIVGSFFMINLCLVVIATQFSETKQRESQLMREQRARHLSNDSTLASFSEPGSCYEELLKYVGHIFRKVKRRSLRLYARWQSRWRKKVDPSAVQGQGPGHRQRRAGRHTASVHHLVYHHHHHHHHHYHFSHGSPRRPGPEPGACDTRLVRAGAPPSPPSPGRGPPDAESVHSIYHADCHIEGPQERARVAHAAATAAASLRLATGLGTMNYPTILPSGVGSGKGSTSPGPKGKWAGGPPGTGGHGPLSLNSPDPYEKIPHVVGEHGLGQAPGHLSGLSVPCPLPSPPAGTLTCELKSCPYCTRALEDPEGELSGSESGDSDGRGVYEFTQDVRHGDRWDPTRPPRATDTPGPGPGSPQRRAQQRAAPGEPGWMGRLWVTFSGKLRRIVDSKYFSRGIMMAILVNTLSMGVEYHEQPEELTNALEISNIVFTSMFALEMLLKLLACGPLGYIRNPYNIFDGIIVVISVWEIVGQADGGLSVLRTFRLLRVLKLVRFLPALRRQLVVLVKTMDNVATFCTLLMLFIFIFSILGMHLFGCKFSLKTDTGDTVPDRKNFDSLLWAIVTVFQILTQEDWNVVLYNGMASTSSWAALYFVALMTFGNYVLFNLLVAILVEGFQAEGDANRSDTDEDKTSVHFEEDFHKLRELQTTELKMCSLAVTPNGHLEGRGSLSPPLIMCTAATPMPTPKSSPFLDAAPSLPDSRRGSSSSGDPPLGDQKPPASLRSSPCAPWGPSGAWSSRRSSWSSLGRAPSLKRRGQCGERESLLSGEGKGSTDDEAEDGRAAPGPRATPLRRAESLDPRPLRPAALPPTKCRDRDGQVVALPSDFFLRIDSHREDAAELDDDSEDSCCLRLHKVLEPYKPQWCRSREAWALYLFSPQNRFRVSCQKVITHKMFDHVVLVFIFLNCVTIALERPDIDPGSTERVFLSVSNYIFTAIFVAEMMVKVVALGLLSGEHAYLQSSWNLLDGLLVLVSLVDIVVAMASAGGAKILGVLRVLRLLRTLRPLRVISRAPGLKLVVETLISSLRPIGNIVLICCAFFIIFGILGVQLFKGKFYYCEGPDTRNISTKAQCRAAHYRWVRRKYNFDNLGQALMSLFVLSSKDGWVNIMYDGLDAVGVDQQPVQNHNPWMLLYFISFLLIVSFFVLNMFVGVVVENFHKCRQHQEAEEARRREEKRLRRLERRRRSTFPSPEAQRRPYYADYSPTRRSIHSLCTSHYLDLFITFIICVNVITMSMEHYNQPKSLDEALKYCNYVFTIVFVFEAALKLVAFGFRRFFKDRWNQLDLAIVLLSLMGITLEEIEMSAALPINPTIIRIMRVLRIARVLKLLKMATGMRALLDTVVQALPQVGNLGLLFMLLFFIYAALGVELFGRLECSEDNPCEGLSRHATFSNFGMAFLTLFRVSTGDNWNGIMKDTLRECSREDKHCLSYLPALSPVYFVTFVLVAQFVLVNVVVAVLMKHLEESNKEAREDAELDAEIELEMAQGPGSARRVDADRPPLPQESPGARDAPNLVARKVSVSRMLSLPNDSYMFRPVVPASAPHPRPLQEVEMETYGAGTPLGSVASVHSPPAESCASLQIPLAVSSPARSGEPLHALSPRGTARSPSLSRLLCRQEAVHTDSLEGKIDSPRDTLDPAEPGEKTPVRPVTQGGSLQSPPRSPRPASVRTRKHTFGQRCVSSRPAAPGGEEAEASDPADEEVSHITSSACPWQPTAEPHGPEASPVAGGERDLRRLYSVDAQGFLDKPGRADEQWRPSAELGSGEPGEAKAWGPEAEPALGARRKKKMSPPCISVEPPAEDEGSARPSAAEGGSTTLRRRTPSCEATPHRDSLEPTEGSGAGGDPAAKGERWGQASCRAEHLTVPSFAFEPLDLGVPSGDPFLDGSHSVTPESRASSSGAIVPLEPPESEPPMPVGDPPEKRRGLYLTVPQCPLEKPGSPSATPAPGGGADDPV
Chain of CYP3A4 (P08684 whole entry, canonical isoform): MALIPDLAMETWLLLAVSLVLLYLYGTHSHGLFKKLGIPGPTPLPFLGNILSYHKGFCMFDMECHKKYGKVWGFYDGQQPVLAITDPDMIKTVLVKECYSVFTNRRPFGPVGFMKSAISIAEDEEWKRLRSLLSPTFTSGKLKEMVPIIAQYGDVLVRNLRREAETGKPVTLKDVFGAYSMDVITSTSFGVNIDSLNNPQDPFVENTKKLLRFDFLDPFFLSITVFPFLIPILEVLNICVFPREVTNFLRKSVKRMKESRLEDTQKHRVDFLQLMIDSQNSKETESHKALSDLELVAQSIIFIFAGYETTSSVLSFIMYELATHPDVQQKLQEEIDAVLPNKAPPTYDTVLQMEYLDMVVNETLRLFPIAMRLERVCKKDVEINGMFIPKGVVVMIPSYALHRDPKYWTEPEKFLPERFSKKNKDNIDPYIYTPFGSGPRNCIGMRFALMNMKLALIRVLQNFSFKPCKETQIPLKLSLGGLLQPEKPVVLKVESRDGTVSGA
Chain of CYP2D6 (P10635 whole entry): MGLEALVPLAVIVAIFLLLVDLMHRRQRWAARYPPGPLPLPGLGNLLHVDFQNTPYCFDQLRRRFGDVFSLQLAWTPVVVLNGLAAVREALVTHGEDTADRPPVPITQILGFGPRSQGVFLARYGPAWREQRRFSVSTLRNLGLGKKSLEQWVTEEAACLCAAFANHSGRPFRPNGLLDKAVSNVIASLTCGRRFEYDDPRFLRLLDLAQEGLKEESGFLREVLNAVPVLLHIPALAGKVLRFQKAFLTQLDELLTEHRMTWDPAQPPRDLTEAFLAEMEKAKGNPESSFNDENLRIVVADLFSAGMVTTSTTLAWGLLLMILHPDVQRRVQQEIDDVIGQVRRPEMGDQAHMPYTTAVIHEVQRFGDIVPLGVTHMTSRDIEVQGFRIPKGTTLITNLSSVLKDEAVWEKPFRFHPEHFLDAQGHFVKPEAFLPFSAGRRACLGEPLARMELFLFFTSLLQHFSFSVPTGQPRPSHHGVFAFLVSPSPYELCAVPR
Chain of CYP2C9 (P11712 whole entry): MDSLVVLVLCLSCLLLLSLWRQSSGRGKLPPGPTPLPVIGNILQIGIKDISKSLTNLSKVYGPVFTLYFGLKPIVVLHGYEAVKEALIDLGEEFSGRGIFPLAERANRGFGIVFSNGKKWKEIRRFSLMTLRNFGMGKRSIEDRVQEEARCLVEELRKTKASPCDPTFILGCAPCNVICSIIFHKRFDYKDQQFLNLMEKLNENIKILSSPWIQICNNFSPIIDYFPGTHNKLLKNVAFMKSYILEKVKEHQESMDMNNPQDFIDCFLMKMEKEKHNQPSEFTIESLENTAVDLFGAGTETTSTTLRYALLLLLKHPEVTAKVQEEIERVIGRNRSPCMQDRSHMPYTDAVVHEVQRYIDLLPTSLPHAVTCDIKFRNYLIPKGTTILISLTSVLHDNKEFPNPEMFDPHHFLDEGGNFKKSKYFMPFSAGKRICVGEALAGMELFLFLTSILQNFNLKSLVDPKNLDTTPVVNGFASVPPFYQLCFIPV

- remaining at 1 µM [2]: 1.72%
- Kp at 2 h [3]: 0.19
- clearance [4]: 83.8 mL/min/kg
- activity at 0.25 h, 10 µM (CYP3A4): 80.1%
- concentration at 2 h [5]: 8.6 ng/mL
- AUC(0-inf) [6]: 168 ng·h/mL
- activity at 0.25 h, 10 µM (CYP2D6): 204%
- AUC(0-t) [7]: 2010 ng·h/mL
- concentration at 2 h [8]: 270 ng/mL
- activity at 0.25 h, 10 µM (CYP2C9): 30.4%
- inhibition [10]: 62.7%
- Tmax [11]: 1.1 h
- dose excreted [12]: 0%
- half-life [13]: 1.11 h
Structure (SMILES): CC(C)Cc1cc(CNS(=O)(=O)c2cccc(F)c2)nn1-c1ccccc1
- MPE (Rattus norvegicus [1]): 1.63%
- MPE (Rattus norvegicus [9]): 202.07%
- MPE (Rattus norvegicus [14]): 14.78%
